From PubChem
The list is not random: actives were taken first. Their share in the collection is about 2%.
DNMT1 block: blocks human DNA methyltransferase DNMT1; P26358; DNMT1 molecular beacon, Hinp1I cleavage, fluorescence; inhibition (reported as % activation of signal), % at 10 µM; actives 0.83% (n = 360,000); AID 588458; in the data active = inhibition above about 50%
Rpn11 block: blocks the human proteasome subunit Rpn11 | actives 0.59% (n = 360,000) | O00487 | AID 588493 | inhibition, % at 20 µM | human 26S proteasome, Ub4-pepOG fluorescence polarization; 20S core pre-blocked with epoxomicin;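 active = inhibition at 20 µM, scaled to each plate's controls, above about 33%, limit read from the data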
Target sequence (O00487 whole entry, looked up): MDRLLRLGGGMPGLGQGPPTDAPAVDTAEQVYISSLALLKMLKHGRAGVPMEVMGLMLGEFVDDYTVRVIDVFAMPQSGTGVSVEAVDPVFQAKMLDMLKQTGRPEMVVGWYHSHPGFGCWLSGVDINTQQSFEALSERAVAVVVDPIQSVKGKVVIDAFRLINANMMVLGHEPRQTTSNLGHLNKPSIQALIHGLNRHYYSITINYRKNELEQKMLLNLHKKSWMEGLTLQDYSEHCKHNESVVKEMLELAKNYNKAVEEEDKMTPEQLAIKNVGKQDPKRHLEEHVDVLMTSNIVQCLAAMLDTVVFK
LMPTP inh: blocks human LMPTP phosphatase; recombinant LMPTP-A, OMFP fluorogenic substrate, fluorescence intensity; inhibition, % at 20 µM; actives 0.22% (n = 360,000); AID 651560; P24666;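 active = compounds that cut the enzyme signal by at least half of the control window in the single-dose screen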
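Assay system: LMPTP-A phosphatase enzyme | Input: 0.625 nM enzyme | Also added: Fluorogenic phosphatase substrate OMFP at 400 µM final | Compound dosing: One test concentration per compound, 20 µM, with 3% DMSO overall | Schedule: 50 min enzyme reaction at room temperature, protected from light | Signal: Fluorescence intensity | Benchmarks: no-enzyme and uninhibited controls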
STEP inh: STEP (human) phosphatase inhibition; P54829; recombinant STEP, OMFP fluorogenic substrate, fluorescence; inhibition, % at 20 µM; actives 0.25% (n = 360,000); AID 588621;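 active = inhibition at 20 µM, scaled per plate between control wells, above about 37%, limit read from the data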
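System: STEP phosphatase, cell-free reaction; Buffer or medium: Bis-Tris pH 6.0 buffer with DTT, detergent; Incubation: 20 min at room temperature, dark; Measured by: fluorescence, 480/540 nm.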
Scp1 inh: Scp-1 (human) phosphatase inhibition; Q9GZU7; Recombinant Scp1, phosphopeptide, malachite green phosphate absorbance; inhibition, % at 20 µM; actives 0.88% (n = 340,000);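 active = inhibition above about 50% at 20 µM, limit read from the data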
Target sequence (Q9GZU7 76-261 limits assumed): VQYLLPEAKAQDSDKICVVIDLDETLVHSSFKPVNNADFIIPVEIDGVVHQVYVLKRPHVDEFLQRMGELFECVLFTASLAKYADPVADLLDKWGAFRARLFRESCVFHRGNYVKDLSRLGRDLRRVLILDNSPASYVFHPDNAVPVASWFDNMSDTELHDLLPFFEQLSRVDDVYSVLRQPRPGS
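Times: enzyme reaction 45 min at room temperature, colour 5 min, stabilisation 30 min. Material: SCP-1 catalytic fragment, aa 76-261. Medium: Acidic Tris acetate buffer with magnesium and detergent. Signal: colorimetric free-phosphate detection, absorbance 630 nm. Read-out basis: % inhibition of SCP-1 phosphate liberation. Reagent: Phosphorylated 17-residue peptide substrate.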
DNMT1 confirm: confirmation of human DNMT1 inhibitors | shares compounds with DNMT1 block | DNMT1 molecular beacon HinP1I cleavage, fluorescence | inhibition, % at 10 µM | actives 8% (n = 2,300);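 active = average inhibition of at least 30% in the single-concentration confirmation test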
DNMT1 interf: beacon fluorescence artifact counter-screen; activation (fluorescence interference), % at 10 µM; actives 1% (n = 2,300); shares compounds with DNMT1 block; DNMT1 molecular beacon spectral interference counterscreen, fluorescence 485/520;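 active = activation of at least 30% at 10 µM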;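 note: DNMT1 catalytic domain with a HinP1I cleavage step and a FAM/dabcyl DNA beacon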
Hits are given with their value; n = inactive; x = no result given.

SMILES | DNMT1 block | Rpn11 block | LMPTP inh | STEP inh | Scp1 inh | DNMT1 confirm | DNMT1 interf
NC(=O)CC[C@H](NC(=O)c1ccc(F)cc1)C(=O)OCC(=O)NCc1ccc(F)cc1 | 51.6 | n | n | n | n | n | n
O=C(C[C@H]1CC[C@@H](NC(=O)C2CC2)[C@@H](CO)O1)NCc1ccccc1Cl | x | x | n | x | x | x | x
CCCC(C(=O)NC1CCCC1)N(CC1CCCO1)C(=O)CNS(=O)(=O)c1ccccc1 (stereo unspecified) | n | n | n | n | n | x | x
c1coc(-c2nc3ccccc3nc2-c2ccco2)c1 | 103.0 | n | n | n | n | n | n
Cc1cc2c(N)cccc2nn1 | 127.3 | n | 93.2 | 75.3 | 60.3 | n | n
Cc1cc(C)cc(NS(=O)(=O)CCCS(=O)(=O)Nc2cc(C)cc(C)c2)c1 | n | n | n | n | n | x | x
C=CCNc1ncnc2c1ncn2[C@H]1CN(Cc2ccc(-c3ccccc3)cc2)C[C@@H](CO)O1 | n | n | n | n | x | x | x
CCOc1cc(NC(=O)c2ccco2)c(OCC)cc1NC(=O)COc1ccccc1C | 65 | n | n | n | n | n | n
O=C(O)[C@H]1Cc2ccccc2CN1S(=O)(=O)c1ccc(F)cc1 | n | n | n | n | n | x | x
COCCNC(=O)Nc1ccc2nc(-c3cccs3)c(-c3cccs3)nc2c1 | n | n | n | n | n | x | x
CCc1nc2c(OCc3ccc(Cl)cc3Cl)cccn2c1N(C=O)Cc1ccc(OC)cc1 | n | n | n | n | x | x | x
CCOC(=O)c1sc(Nc2ccccc2)nc1C | n | n | n | n | n | x | x
Cc1nc2c(=O)[nH]c(=S)[nH]c2[nH]c1=O | 78.9 | n | n | n | 95.7 | n | n
O=C(c1ccccc1)c1ccc2nc(-c3ccco3)c(-c3ccco3)nc2c1 | 100.9 | n | 75.2 | n | 66.1 | n | n
Cc1ccc(/C=c2\sc3nc(-c4ccco4)nn3c2=O)o1 | 104.9 | x | 60.8 | 71.6 | 81.3 | n | n
CCOC(=O)c1c(N)n(CCOC(=O)c2cccs2)c2nc3ccccc3nc12 | 100.1 | n | n | n | n | n | n
O=C1/C(=C/c2ccco2)CCC1C1CCCC1 (stereo unspecified) | n | n | n | n | n | x | x
COC(=O)[C@@]1(C)CC[C@]2(C)CC[C@@]3(C)C(=CC(=O)C4[C@@]5(C)CC[C@H](O)C(C)(C)[C@@H]5CC[C@]43C)[C@H]2C1 (stereo partly specified) | 53 | n | n | n | n | n | n
O=c1[nH]c(Nc2ccc(F)cc2)cc2ccccc12 | n | n | n | n | n | x | x
Cc1ccc(S(=O)(=O)N2C[C@H]3C(=O)C[C@@H](c4ccccc4)N(S(=O)(=O)c4ccc(Br)cc4)[C@H]3C[C@H]2c2ccccc2)cc1 | n | n | n | n | x | x | x
COc1ccccc1NC(=S)N(CCCN1CCOCC1)Cc1cn(C)c2ccccc12 | n | n | n | n | n | x | x
COc1cccc(-c2nc3n(n2)CCc2ccccc2-3)c1 | n | n | n | n | x | x | x
CN(C)CCNC(=O)C1(C)Cc2c(-c3cccc(C(F)(F)F)c3)ccnc2O1 (stereo unspecified) | n | n | n | n | x | x | x
C=CCC[C@@H](Cc1ccc(F)cc1)C(=O)OC[C@@H](Cc1c[nH]c2ccccc12)NC(=O)[C@@H](CC=C)CC(=O)N(CCO)Cc1ccccc1 | 60 | n | n | n | n | n | n
O=C(CN1C(=O)/C(=C\c2ccc(F)cc2)Oc2ccccc21)NCc1ccco1 | 51.8 | n | n | n | n | n | n
SMILES | DNMT1 block | Rpn11 block | LMPTP inh | STEP inh | Scp1 inh | DNMT1 confirm | DNMT1 interf
Cc1ccc(-c2nc3ccccc3nc2-c2ccccc2)cc1 | n | n | n | n | n | x | x
Cc1c(C(=O)O)sc2nc(/C=C/c3ccccc3OC(F)F)[nH]c(=O)c12 | n | n | n | n | n | x | x
S=c1[nH]nc(-c2n[nH]c3c2CCC3)n1/N=C/C=C/c1ccco1 | 51 | n | n | n | n | n | n
CC(=O)Nc1ccc(S(=O)(=O)Nc2nc3ccccc3nc2Nc2ccc(C(=O)O)c(O)c2)cc1 | 77.5 | n | n | n | 87.2 | n | n
COc1cc([N+](=O)[O-])ccc1NC(=O)COC(=O)c1c[nH]c(=O)[nH]c1=O | n | n | n | n | n | x | x
CCCNC(=O)C1(C)CCCN(C(=O)c2c(F)ccc(C)c2F)C1 (stereo unspecified) | n | n | n | n | x | x | x
